Measurements from ChEMBL document CHEMBL1138673, “Bulky nonproteinogenic amino acids permit the design of very small and effective cationic antibacterial peptides” (2004).
In brackets after ≈: the same amount, converted by molar mass. Square brackets hold non-standard residues; d marks the D form. Peptide text beside a SMILES is read from it. * marks the point of attachment. Phe(4-tBu) = CC(C)(C)c1ccc(C[C@H](N)C(=O)O)cc1; Bip = N[C@@H](Cc1ccc(-c2ccccc2)cc1)C(=O)O; tBuAla = CC(C)(C)C[C@H](N)C(=O)O; Cha = N[C@@H](CC1CCCCC1)C(=O)O; Tle = CC(C)(C)[C@H](N)C(=O)O; NHBn = c1ccc(CN*)cc1; OBn = c1ccc(CO*)cc1

Legend:
Staphylococcus aureus = test: Minimum inhibitory concentration against Staphylococcus aureus; type: functional
Outline: (§1)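 E. coli ATCC 25922 or S. aureus ATCC 25923 grown to exponential phase in 2% Bacto Peptone water. Standard broth microdilution, inoculum 2 × 10^6 cfu/mL, in 1% Bacto Peptone water, overnight incubation at 37 °C. MIC read after incubation. Each peptide run in parallel from at least three independent dilutions, with gentamicin as internal standard.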

Escherichia coli = test: Minimum inhibitory concentration against Escherichia coli; type: functional; outline: as §1

SMILES | MIC (Staphylococcus aureus) [µg/mL] | MIC (Escherichia coli) [µg/mL]
NCCCC[C@H](N)C(=O)N[C@H](Cc1c[nH]c2ccccc12)C(=O)OCc1ccccc1 (H-Lys-[dW]-OBn) | 50 (≈ 118 µM) | > 200
COC(=O)[C@H](CCCN=C(N)N)NC(=O)[C@@H](N)Cc1ccc(C(C)(C)C)cc1 (H-[Phe(4-tBu)]-Arg-OMe) | > 300 | > 300
C[C@H](N)C(=O)N[C@@H](CCCN=C(N)N)C(=O)OCc1ccc(-c2ccccc2)cc1 | 100 (≈ 243 µM) | 300 (≈ 729 µM)
NCCCC[C@H](N)CN[C@@H](Cc1c[nH]c2ccccc12)C(=O)OCc1ccccc1 | 150 (≈ 367 µM) | > 300
CC(C)(C)c1ccc(C[C@H](N)C(=O)N[C@@H](CCCN=C(N)N)C(=O)OCc2ccccc2)cc1 (H-[Phe(4-tBu)]-Arg-OBn) | 25 (≈ 53.5 µM) | 200 (≈ 428 µM)
CC(C)NC(=O)[C@H](CCCN=C(N)N)NC(=O)[C@@H](N)Cc1c(C(C)(C)C)[nH]c2c(C(C)(C)C)cc(C(C)(C)C)cc12 | 7.5 (≈ 13.2 µM) | 50 (≈ 87.7 µM)
NC(N)=NCCC[C@H](NC(=O)[C@@H](N)Cc1ccc(-c2ccccc2)cc1)C(=O)OCc1ccc(-c2ccccc2)cc1 | 5 (≈ 8.87 µM) | 50 (≈ 88.7 µM)
NC(N)=NCCC[C@H](NC(=O)[C@@H](N)Cc1c[nH]c2ccccc12)C(=O)NCc1ccccc1 (H-Trp-Arg-NHBn) | 100 (≈ 222 µM) | > 300
NC(N)=NCCC[C@H](NC(=O)[C@@H](N)Cc1c2ccccc2cc2ccccc12)C(=O)NCc1ccccc1 | 20 (≈ 39.2 µM) | 150 (≈ 294 µM)
NCCCC[C@H](N)C(=O)N[C@@H](Cc1c[nH]c2ccccc12)C(=O)OCc1ccccc1 (H-Lys-Trp-OBn) | 75 (≈ 178 µM) | > 200
COC(=O)[C@H](CCCN=C(N)N)NC(=O)[C@@H](N)Cc1ccc(-c2ccccc2)cc1 (H-[Bip]-Arg-OMe) | 150 (≈ 365 µM) | > 300
CC(C)(C)c1cc(C(C)(C)C)c2[nH]c(C(C)(C)C)c(C[C@H](N)C(=O)N[C@@H](CCCNC(=N)N)C(N)=O)c2c1 | 15 (≈ 28.4 µM) | > 150
CC(C)(C)c1cc(C(C)(C)C)c2[nH]c(C(C)(C)C)c(C[C@H](N)C(=O)N[C@@H](CCCNC(=N)N)C(=O)NCc3ccccc3)c2c1 | 2.5 (≈ 4.05 µM) | 10 (≈ 16.2 µM)
COC(=O)[C@H](CCCNC(=N)N)NC(=O)[C@@H](N)Cc1c(C(C)(C)C)[nH]c2c(C(C)(C)C)cc(C(C)(C)C)cc12 | 5 (≈ 9.21 µM) | 30 (≈ 55.3 µM)
CC(C)(C)[C@H](N)C(=O)N[C@@H](CCCN=C(N)N)C(=O)OCc1ccccc1 (H-[Tle]-Arg-OBn) | > 300 | > 300
NC(N)=NCCC[C@H](NC(=O)[C@@H](N)Cc1ccccc1)C(=O)OCc1ccc(-c2ccccc2)cc1 | 12.5 (≈ 25.6 µM) | 100 (≈ 205 µM)
CC(C)(C)C[C@H](N)C(=O)N[C@@H](CCCN=C(N)N)C(=O)OCc1ccccc1 (H-[tBuAla]-Arg-OBn) | > 300 | > 300
NC(N)=NCCC[C@H](NC(=O)[C@@H](N)Cc1ccc(-c2ccccc2)cc1)C(=O)NCc1ccccc1 (H-[Bip]-Arg-NHBn) | 15 (≈ 30.8 µM) | > 50
NC(N)=NCCC[C@H](NC(=O)[C@@H](N)CC1CCCCC1)C(=O)OCc1ccccc1 (H-[Cha]-Arg-OBn) | 100 (≈ 239 µM) | > 300
NC(N)=NCCC[C@H](NC(=O)[C@@H](N)Cc1ccc(-c2ccccc2)cc1)C(=O)OCc1ccccc1 (H-[Bip]-Arg-OBn) | 5 (≈ 10.3 µM) | 150 (≈ 308 µM)
